Screening data from PubChem BioAssay.
NF-kB expr up = compounds increasing NF-kB expression in human neuronal cells. NF-kB reporter expression; active compounds read high. fold change at 12.5 µM. actives 1.6% (n = 190,000). AID 1239; in the data active = fold change above about 3.3
AHR activator = activates the human aryl hydrocarbon receptor; AHR-responsive luciferase reporter cells, luminescence; P35869; actives 2.5% (n = 320,000); activation, % at 5 µM; in the data active = activation above about 47%;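 also: 0% = vehicle wells and 100% = reference agonist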
PERK inh = inhibitors of human PERK kinase; Q9NZJ5; actives 0.17% (n = 220,000); CHO PERK-DD fusion, SEAP luminescence translation reporter; inhibition, % at 5.6 µM;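 active = inhibition above the mean inhibition of all tested compounds plus 3 SD, set separately per screening campaign, cut at about 2.9% in these data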;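 also: PERK kinase domain activated by AP20187 dimerizer at 100 nM; 0% = DMSO with dimerizer and 100% = rapamycin at 8.4 µM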
Mdm2 ligase inh = blocks human Mdm2 ubiquitin ligase activity; cell-based MDM2 ubiquitination luciferase reporter, 2 h; 0 = plate control, 100 = twice control, blank-subtracted; signal enhancement, % at 5 µM; actives 0.11% (n = 210,000);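 active = signal enhancement of 30% or more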;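 also: luminescence tracks abundance of the self-degrading MDM2-luciferase fusion protein; higher signal means inhibition of MDM2 E3 ligase activity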
Target sequence (Q00987 whole entry, looked up, the tested form may be a part): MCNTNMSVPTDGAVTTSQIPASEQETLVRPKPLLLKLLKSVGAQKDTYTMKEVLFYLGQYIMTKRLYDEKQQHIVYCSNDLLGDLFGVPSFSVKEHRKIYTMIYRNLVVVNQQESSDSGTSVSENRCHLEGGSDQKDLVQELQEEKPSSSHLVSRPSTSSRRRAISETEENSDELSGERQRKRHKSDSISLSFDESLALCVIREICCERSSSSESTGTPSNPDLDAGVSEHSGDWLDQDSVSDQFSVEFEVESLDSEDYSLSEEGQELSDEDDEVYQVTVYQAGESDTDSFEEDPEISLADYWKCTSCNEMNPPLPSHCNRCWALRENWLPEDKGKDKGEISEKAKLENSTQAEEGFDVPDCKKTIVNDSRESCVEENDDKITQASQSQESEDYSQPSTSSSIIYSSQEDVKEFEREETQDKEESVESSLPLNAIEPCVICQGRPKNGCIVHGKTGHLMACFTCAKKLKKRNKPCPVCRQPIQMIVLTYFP
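Test system: mammalian cells stably expressing self-ubiquitinating, self-degrading MDM2 E3–luciferase fusion; Amount: 2000 cells in each well; Medium: DMEM; Schedule: 4 h settle plus 2 h compound, 37 °C; Technique: SteadyLite luciferase luminescence after 15 min room-temperature reagent incubation; Benchmarks: plate control and blank wells.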
STAT1 act = activators of IFN-gamma induced STAT1 signaling; NIH 3T3 STAT1-luciferase reporter, luminescence; 100% = IFN-gamma alone, no compound; activation (% of control), % at 5.5 µM; actives 2.6% (n = 200,000); AID 932;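 active = activation above the screen-wide mean activation plus 3 SD, cut at about 130% in these data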;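 also: raw ratio to IFN-gamma control signal so 100% means no change and 0% no light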
APP 5'UTR act = activates APP 5'UTR luciferase reporter; SH-SY5Y APP 5'UTR luciferase reporter, luminescence; zero percent = DMSO vehicle wells; activation, % at 2 µM; actives 1% (n = 190,000); AID 1276;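 active = activation above a set limit, based on mean plus 3 SD of controls, cut at about 140% in these data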
Active calls of the source: *. This is a sample that favours compounds with a hit; in the whole collection about 4.5% have one here.

Results for Nc1nc(COc2ccc3ccccc3c2)cs1 ?
NF-kB expr up: 2.4; AHR activator: -3; PERK inh: 1; Mdm2 ligase inh: -17; STAT1 act: 138*; APP 5'UTR act: 48

How did O=C1NC(c2ccncc2)C(C(=O)c2cccs2)C(O)(C(F)(F)F)N1 (stereo unspecified) do in these assays?
NF-kB expr up: 1; AHR activator: -2; PERK inh: 3.0*; Mdm2 ligase inh: 4; STAT1 act: 107; APP 5'UTR act: -16

How did CCn1cnc2cc(NCc3cccs3)ccc21 do in these assays?
NF-kB expr up: 1.7; AHR activator: 8; PERK inh: 0; Mdm2 ligase inh: 3; STAT1 act: 124; APP 5'UTR act: 37

Results for Cc1c(C(=O)N2CCCCC2)sc(NC(=O)C23CC4CC(CC(C4)C2)C3)c1C#N ?
AHR activator: -1; PERK inh: 2; STAT1 act: 107; APP 5'UTR act: 4

How did Cc1cccc2c1-c1sc(C(=O)Nc3cccnc3)cc1CO2 do in these assays?
AHR activator: 15

What do the screens show for `COCCSc1ccccc1C(=O)N1CCOCC1`?
NF-kB expr up: 1.2; AHR activator: 0; PERK inh: 0; Mdm2 ligase inh: -4; STAT1 act: 102; APP 5'UTR act: 14

What do the screens show for `C=CCSc1nc2sc3c(c2c(=O)n1CC)CCc1ccccc1-3`?
NF-kB expr up: 1.3; AHR activator: 56*; PERK inh: -1; Mdm2 ligase inh: -20; STAT1 act: 114; APP 5'UTR act: 0

How did CC(C)CCN1CCN(Cc2coc3ccccc3c2=O)CC1CCO (stereo unspecified) do in these assays?
AHR activator: 4

What do the screens show for `COc1cccc(Cn2cc(N)cn2)c1`?
NF-kB expr up: 1.1; AHR activator: 0; PERK inh: 0; Mdm2 ligase inh: 3; STAT1 act: 106; APP 5'UTR act: -2

Results for CCn1nc(C(=O)Nc2nc3ccccc3[nH]2)c2ccccc2c1=O ?
NF-kB expr up: 0.61; AHR activator: 2; PERK inh: -1; Mdm2 ligase inh: -4; STAT1 act: 101; APP 5'UTR act: -15

Results for CCCc1ccc2oc(C(=O)N3CCCC3)c(C)c2c1 ?
AHR activator: -1

How did COc1nc(-c2ccccc2)cc(-c2ccc(OC)c(OC)c2)n1 do in these assays?
NF-kB expr up: 0.53; AHR activator: 17; PERK inh: -1; Mdm2 ligase inh: 3; STAT1 act: 104; APP 5'UTR act: -11

How did CCn1c(NCc2cccs2)nc2ccccc21 do in these assays?
NF-kB expr up: 1.2; AHR activator: 2; PERK inh: 0; Mdm2 ligase inh: -16; STAT1 act: 103; APP 5'UTR act: 15

Results for COc1cc(C(=O)CCN2CCC(c3ccccc3)C2)cc(OC)c1OC (stereo unspecified) ?
NF-kB expr up: 1; AHR activator: -3; PERK inh: 1; Mdm2 ligase inh: -3; STAT1 act: 99; APP 5'UTR act: 0

Results for N#CC1=C(N)Oc2cc(N)ccc2C1c1ccsc1 (stereo unspecified) ?
NF-kB expr up: 1.3; AHR activator: 84*; PERK inh: 0; Mdm2 ligase inh: -2; STAT1 act: 106; APP 5'UTR act: -4

Results for O=C(Nc1ccccc1)c1cccc2c(Br)cccc12 ?
AHR activator: 57*

How did Cc1ccc(OCC(=O)Nc2ccc(CN3CCCCC3)cc2)c(C)c1 do in these assays?
NF-kB expr up: 1.4; AHR activator: 0; PERK inh: 0; Mdm2 ligase inh: -18; STAT1 act: 105; APP 5'UTR act: 9

How did O=C(COC(=O)c1cccc(O)c1)NCc1ccc2c(c1)OCO2 do in these assays?
AHR activator: 0; PERK inh: 1; Mdm2 ligase inh: 0

How did O=C(CSc1nnc2c(n1)[nH]c1ccccc12)NCc1ccccc1F do in these assays?
AHR activator: 4

What do the screens show for `O=C(c1cc(-c2ccc(Cl)cc2)on1)N1CCCCCC1`?
AHR activator: -1

How did CCOC(=O)n1c(=O)n(Cc2c(Cl)cccc2Cl)c2ccccc21 do in these assays?
NF-kB expr up: 1.1; AHR activator: -4; PERK inh: 1; Mdm2 ligase inh: -13; STAT1 act: 96; APP 5'UTR act: 20

What do the screens show for `CN(C)/C=C1\Oc2ccc3ccccc3c2C1=O`?
NF-kB expr up: 3.7*; AHR activator: 12; PERK inh: 1; Mdm2 ligase inh: -8; STAT1 act: 135*; APP 5'UTR act: 86

How did Fc1ccc(OCc2nc(-c3cccs3)no2)cc1 do in these assays?
NF-kB expr up: 2.4; AHR activator: -3; PERK inh: 1; Mdm2 ligase inh: 3; STAT1 act: 140*; APP 5'UTR act: 88

How did COc1ccc(-c2nsc3c(N4CCCC4)ncnc23)cc1 do in these assays?
NF-kB expr up: 0.95; AHR activator: -1; PERK inh: 1; Mdm2 ligase inh: -89; STAT1 act: 124; APP 5'UTR act: 156*

How did Cc1c2cnn(-c3ccccc3)c(=O)c2c(C)n1CCCC(=O)NCCN1CCN(C)CC1 do in these assays?
AHR activator: 2; PERK inh: 3.7*; Mdm2 ligase inh: -5

How did Cc1nn(-c2ccccc2)c2sc(C(=O)O)cc12 do in these assays?
NF-kB expr up: 1.1; AHR activator: 1; PERK inh: 0; Mdm2 ligase inh: -14; STAT1 act: 101; APP 5'UTR act: 21

How did Cc1nnc(NC(=O)C2COc3ccccc3O2)s1 (stereo unspecified) do in these assays?
NF-kB expr up: 1.6; AHR activator: 8; PERK inh: 1; Mdm2 ligase inh: 1; STAT1 act: 129*; APP 5'UTR act: 19

How did Cc1nc(C)c(-c2csc(Nc3ccc(O)cc3C)n2)s1 do in these assays?
AHR activator: -5

Results for CCCCN(CCCC)c1nc(-c2ccncc2)nc2ccccc12 ?
AHR activator: 8; PERK inh: 0; Mdm2 ligase inh: -9

How did Nc1ccc(N=Nc2ccccc2O)c(N)c1 do in these assays?
AHR activator: 72*

Results for O=C(O)C(=O)/C(=C\c1cccc(Cl)c1)c1ccc2ccccc2n1 ?
NF-kB expr up: 1.3; AHR activator: 32; PERK inh: 0; Mdm2 ligase inh: -5; STAT1 act: 137*; APP 5'UTR act: 46

How did CNc1ccccc1C(=O)OCC(=O)c1ccc(F)cc1 do in these assays?
NF-kB expr up: 1.6; AHR activator: 4; PERK inh: 2; Mdm2 ligase inh: -13; STAT1 act: 132*; APP 5'UTR act: 8

What do the screens show for `N=C1SCC(=O)N1c1nc(-c2ccccc2)cs1`?
NF-kB expr up: 1.6; AHR activator: 12; PERK inh: 2; Mdm2 ligase inh: -3; STAT1 act: 150*; APP 5'UTR act: -7
